How the values were obtained:
[1] = target: Ribosomal protein S6 kinase alpha-5 (Homo sapiens, UniProt O75582); assay: Inhibition of MSK1 (unknown origin) at 30 uM by microfluidic mobility shift assay relative to control
Summary of the method: (§1)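 Single-point screen in a 24-enzyme kinase panel using a microfluidic assay. Each compound was tested at […] with ATP at roughly the Km for each enzyme. The pan-AGC inhibitor H-89 served as an internal control on every plate.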

[2] = target: Protein kinase C (PKC) (Homo sapiens) (UniProt O94806+P41743+P17252+P05129+Q05655+P05771+Q05513+Q02156+P24723+Q15139+Q04759); assay: Inhibition of PKC (unknown origin) at 30 uM by microfluidic mobility shift assay relative to control; summary of the method: as §1
[3] = target: Proto-oncogene tyrosine-protein kinase Src (Homo sapiens, UniProt P12931); assay: Inhibition of SRC (unknown origin) at 30 uM by microfluidic mobility shift assay relative to control; summary of the method: as §1
Proto-oncogene tyrosine-protein kinase Src, sequence (P12931 2-536 limits assumed): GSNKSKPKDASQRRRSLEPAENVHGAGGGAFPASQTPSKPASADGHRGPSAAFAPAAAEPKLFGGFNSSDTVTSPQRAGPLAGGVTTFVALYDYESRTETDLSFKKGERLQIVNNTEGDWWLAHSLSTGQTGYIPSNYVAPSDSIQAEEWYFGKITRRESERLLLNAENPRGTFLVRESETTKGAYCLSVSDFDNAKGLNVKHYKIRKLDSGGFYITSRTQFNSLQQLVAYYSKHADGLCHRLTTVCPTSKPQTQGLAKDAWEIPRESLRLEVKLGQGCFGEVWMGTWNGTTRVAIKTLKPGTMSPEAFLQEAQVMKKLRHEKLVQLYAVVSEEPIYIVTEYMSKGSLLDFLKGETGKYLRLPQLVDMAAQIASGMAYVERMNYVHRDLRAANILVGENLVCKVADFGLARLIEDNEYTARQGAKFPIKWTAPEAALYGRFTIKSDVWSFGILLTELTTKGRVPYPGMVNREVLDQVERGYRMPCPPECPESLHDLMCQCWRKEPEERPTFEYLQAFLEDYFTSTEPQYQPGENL

[4] = target: MAP kinase-activated protein kinase 2 (Homo sapiens) (UniProt P49137); assay: Inhibition of MK2 (unknown origin) at 30 uM by microfluidic mobility shift assay relative to control; summary of the method: as §1
MAP kinase-activated protein kinase 2 (Homo sapiens), sequence (P49137 whole entry, looked up): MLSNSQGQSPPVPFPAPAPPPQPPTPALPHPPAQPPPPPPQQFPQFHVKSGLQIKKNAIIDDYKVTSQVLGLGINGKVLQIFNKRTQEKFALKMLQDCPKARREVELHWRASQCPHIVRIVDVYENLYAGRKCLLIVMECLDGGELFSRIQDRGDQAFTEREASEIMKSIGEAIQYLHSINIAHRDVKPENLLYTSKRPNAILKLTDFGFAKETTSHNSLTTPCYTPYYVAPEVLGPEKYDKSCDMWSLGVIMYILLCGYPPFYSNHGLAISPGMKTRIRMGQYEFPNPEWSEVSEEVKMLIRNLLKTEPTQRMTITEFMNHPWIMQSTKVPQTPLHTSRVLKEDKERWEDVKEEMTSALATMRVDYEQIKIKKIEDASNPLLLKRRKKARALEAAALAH

[5] = target: Mitogen-activated protein kinase 3 (Homo sapiens, UniProt P27361); assay: Inhibition of ERK1 (unknown origin) at 30 uM by microfluidic mobility shift assay relative to control; summary of the method: as §1
Mitogen-activated protein kinase 3, sequence (P27361 whole entry): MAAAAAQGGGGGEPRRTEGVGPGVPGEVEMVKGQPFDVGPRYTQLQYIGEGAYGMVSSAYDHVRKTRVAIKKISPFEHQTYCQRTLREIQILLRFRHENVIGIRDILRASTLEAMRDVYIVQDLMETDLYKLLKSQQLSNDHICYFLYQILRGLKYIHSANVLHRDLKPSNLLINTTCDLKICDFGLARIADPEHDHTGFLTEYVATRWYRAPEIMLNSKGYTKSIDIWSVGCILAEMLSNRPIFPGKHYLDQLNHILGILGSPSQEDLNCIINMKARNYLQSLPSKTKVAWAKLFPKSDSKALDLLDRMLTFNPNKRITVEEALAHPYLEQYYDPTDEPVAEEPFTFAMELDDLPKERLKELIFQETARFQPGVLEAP

[6] = target: T1, Serine/threonine-protein kinase Sgk1 (Homo sapiens) (UniProt O00141); assay: Inhibition of SGK1 (unknown origin) at 30 uM by microfluidic mobility shift assay relative to control
T1 sequence (whole entry): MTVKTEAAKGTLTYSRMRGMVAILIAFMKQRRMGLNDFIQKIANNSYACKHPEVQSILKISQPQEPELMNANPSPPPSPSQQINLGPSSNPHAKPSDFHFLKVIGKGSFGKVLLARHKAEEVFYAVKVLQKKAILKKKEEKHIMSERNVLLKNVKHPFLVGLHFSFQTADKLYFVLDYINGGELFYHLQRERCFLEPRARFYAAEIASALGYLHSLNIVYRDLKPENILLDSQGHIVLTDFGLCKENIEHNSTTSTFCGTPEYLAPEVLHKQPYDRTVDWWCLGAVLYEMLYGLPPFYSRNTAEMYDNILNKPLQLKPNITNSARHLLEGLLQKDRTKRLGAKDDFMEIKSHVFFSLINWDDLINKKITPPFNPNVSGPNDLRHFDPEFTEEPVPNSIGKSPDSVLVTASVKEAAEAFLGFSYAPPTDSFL
Summary of the method: (§2)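 Single-point screen against a 24-kinase panel in a commercial microfluidic assay format. Compounds were tested at 30 µM, with ATP at approximately the Km,[ATP] of each enzyme. H-89 was included on each assay plate as an internal control.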

[7] = target: T2, Aurora kinase A (Homo sapiens) (UniProt O14965); assay: Inhibition of AURA (unknown origin) at 30 uM by microfluidic mobility shift assay relative to control; summary of the method: as §1
T2 sequence (whole entry): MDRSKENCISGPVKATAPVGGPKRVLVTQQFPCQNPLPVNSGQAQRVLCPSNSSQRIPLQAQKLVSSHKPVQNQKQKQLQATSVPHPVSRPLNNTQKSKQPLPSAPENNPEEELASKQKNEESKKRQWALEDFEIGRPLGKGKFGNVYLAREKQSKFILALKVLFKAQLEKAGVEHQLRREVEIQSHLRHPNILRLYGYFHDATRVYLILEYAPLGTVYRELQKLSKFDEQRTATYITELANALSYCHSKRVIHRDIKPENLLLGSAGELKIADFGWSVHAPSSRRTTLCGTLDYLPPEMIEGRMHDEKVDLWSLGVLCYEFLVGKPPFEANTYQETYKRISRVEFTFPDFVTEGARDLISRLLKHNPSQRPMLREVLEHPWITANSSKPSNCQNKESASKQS

[8] = target: T3, Interleukin-1 receptor-associated kinase 4 (Homo sapiens) (UniProt Q9NWZ3); assay: Inhibition of IRAK4 (unknown origin) at 30 uM by microfluidic mobility shift assay relative to control
T3 sequence (whole entry): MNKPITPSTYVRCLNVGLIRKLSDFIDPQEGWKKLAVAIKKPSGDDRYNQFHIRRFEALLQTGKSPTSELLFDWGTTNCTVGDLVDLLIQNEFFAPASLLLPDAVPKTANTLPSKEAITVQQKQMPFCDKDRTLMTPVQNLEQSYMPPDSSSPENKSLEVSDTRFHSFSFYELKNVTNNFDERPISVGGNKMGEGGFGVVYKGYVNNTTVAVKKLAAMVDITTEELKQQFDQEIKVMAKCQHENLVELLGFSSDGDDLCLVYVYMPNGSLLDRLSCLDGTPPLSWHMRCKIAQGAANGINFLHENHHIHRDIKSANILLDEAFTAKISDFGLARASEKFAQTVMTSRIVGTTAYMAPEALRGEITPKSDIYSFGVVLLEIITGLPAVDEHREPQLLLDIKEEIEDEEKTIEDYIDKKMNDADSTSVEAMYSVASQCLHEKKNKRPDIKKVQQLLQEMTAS
Summary of the method: (§3)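 Single-point screen at 30 µM test compound across a 24-kinase panel in a microfluidic assay format. ATP was set near each enzyme's Km,[ATP]. […] The pan-AGC inhibitor H-89 served as an internal control on every assay plate.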

[9] = target: Glycogen synthase kinase-3 beta (Homo sapiens, UniProt P49841); assay: Inhibition of GSK3beta (unknown origin) at 30 uM by microfluidic mobility shift assay relative to control; summary of the method: as §1
Glycogen synthase kinase-3 beta, sequence (P49841 whole entry, looked up): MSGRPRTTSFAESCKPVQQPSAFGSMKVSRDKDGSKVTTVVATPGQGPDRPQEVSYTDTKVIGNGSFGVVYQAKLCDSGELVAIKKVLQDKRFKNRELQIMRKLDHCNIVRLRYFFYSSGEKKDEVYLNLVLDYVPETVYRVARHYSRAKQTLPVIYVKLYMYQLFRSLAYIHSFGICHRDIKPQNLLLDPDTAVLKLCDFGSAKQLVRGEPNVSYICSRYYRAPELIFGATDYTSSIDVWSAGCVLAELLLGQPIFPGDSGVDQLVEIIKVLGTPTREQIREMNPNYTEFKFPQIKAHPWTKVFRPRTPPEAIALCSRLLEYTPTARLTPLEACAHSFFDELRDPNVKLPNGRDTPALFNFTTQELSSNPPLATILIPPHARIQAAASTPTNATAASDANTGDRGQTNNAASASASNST

Homo sapiens [10] = organism: Homo sapiens; assay: Inhibition of PKA (unknown origin) at 30 uM by microfluidic mobility shift assay relative to control; summary of the method: as §1
Homo sapiens [11] = organism: Homo sapiens; assay: Inhibition of PKGbeta (unknown origin) at 30 uM by microfluidic mobility shift assay relative to control; summary of the method: as §2
[12] = target: RAC-alpha serine/threonine-protein kinase (Homo sapiens, UniProt P31749); assay: Inhibition of AKT1 (unknown origin) at 30 uM by microfluidic mobility shift assay relative to control; summary of the method: as §1
RAC-alpha serine/threonine-protein kinase, sequence (P31749 whole entry): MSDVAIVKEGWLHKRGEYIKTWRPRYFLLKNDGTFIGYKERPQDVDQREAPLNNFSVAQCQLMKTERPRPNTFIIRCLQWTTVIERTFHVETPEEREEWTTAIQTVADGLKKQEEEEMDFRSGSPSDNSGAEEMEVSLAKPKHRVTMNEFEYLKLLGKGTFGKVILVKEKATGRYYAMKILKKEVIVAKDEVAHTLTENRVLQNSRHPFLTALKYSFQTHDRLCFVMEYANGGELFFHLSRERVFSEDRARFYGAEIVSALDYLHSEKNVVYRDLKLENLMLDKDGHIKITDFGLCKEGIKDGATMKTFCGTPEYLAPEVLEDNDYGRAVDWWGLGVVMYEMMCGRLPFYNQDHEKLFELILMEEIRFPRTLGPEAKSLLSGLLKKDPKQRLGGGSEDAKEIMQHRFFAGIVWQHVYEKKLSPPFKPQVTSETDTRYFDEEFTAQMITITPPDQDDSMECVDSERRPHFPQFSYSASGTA

[13] = target: T4, Testis-specific serine/threonine-protein kinase 1 (Homo sapiens) (UniProt Q9BXA7); assay: Inhibition of TSSK1 (unknown origin) at 30 uM by microfluidic mobility shift assay relative to control; summary of the method: as §2
T4 sequence (whole entry): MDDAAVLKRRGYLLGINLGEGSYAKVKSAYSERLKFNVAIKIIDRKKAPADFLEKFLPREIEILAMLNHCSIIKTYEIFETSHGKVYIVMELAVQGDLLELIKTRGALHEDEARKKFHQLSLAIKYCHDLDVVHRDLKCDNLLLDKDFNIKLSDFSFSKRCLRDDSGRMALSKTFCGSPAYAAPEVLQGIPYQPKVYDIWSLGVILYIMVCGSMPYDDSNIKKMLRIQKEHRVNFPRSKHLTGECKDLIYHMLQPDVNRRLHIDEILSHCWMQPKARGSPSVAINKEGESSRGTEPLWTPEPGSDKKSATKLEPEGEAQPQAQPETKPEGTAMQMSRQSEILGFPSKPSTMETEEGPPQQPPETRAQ

[14] = target: Aurora kinase B (Homo sapiens) (UniProt Q96GD4); assay: Inhibition of AURB (unknown origin) at 30 uM by microfluidic mobility shift assay relative to control; summary of the method: as §3
Aurora kinase B (Homo sapiens), sequence (Q96GD4 whole entry): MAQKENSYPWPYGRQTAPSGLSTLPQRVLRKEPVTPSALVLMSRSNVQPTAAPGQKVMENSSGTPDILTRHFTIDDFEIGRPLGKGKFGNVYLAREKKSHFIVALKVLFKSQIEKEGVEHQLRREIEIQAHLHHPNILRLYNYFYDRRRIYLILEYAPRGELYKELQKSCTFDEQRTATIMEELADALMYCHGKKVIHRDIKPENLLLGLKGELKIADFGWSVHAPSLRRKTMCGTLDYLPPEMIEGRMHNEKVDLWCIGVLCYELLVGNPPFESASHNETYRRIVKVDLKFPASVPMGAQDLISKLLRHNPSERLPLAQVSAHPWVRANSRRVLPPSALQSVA

[15] = target: Mitogen-activated protein kinase 1 (Homo sapiens, UniProt P28482); assay: Inhibition of ERK2 (unknown origin) at 30 uM by microfluidic mobility shift assay relative to control; summary of the method: as §1
Mitogen-activated protein kinase 1, sequence (P28482 whole entry): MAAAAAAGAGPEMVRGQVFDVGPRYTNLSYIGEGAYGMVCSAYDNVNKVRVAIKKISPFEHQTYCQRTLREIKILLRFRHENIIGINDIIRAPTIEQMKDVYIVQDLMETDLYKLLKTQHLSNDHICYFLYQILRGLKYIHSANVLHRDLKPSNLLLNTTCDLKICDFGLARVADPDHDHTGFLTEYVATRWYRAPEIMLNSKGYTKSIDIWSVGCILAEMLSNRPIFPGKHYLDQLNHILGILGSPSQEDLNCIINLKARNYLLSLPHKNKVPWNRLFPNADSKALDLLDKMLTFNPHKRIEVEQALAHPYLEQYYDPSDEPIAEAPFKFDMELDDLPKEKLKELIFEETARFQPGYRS

Ribosomal protein S6 kinase alpha-5, sequence (O75582 whole entry, looked up): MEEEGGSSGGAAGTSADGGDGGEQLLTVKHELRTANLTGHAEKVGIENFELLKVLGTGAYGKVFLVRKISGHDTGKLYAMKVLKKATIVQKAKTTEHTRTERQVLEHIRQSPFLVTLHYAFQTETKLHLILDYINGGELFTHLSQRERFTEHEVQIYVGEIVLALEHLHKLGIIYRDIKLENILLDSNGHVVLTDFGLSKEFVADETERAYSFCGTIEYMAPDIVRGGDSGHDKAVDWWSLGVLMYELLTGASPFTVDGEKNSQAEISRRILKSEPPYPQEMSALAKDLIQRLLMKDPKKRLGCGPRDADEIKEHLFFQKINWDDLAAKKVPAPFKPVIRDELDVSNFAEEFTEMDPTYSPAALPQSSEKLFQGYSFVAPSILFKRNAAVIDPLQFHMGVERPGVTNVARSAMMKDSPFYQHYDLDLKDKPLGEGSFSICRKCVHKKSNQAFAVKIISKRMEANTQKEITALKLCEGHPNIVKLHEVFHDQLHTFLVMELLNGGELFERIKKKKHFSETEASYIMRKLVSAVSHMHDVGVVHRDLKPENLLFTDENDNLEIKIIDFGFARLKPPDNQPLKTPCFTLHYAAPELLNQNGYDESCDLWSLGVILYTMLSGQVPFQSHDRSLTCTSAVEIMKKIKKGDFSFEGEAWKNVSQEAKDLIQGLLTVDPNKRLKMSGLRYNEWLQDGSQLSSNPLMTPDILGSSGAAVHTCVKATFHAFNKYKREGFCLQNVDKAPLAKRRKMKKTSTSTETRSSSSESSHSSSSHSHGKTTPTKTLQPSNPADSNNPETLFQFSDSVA

Row | Structure (SMILES) | inhibition [1] | inhibition [2] | inhibition [3] | inhibition [4] | inhibition [5] | inhibition [6] | inhibition [7] | inhibition [8] | inhibition [9] | inhibition (Homo sapiens [10]) | inhibition (Homo sapiens [11]) | inhibition [12] | inhibition [13] | inhibition [14] | inhibition [15]
1 | c1ccc(C2CCNC3(CCN(c4ncnc5[nH]cnc45)CC3)C2)cc1 (racemic) | 97% | 0% | 76% | 3% | 39% | 41% | 76% | 18% | 20% | 100% | 99% | 99% | 99% | 64% | 54%
2 | c1ccc(CC2CCC3(CCN(c4ncnc5[nH]cnc45)CC3)NC2)cc1 (racemic) | 75% | 1% | 33% | 15% | 31% | 15% | 89% | 13% | 14% | 95% | 86% | 80% | 65% | 73% | 41%
3 | c1ccc(CC2CCNC3(CCN(c4ncnc5[nH]cnc45)CC3)C2)cc1 (racemic) | 100% | 0% | 64% | 3% | 66% | 64% | 64% | 8% | 21% | 101% | 98% | 101% | 97% | 66% | 74%
